# Assays:
# [1] = molecular target: Adrenergic receptor beta (Cavia porcellus); experiment: Beta adrenergic receptor blocking activity measured by the inotropic effect was determined 1 hr after pretreament of the right atria in guinea pig
# [2] = molecular target: Adrenergic receptor beta (Cavia porcellus); experiment: Beta adrenergic receptor blocking activity measured by the chronotropic effect was determined 1 hr after pretreatment of the right atria in guinea pig
# [3] = organism: Cavia porcellus; experiment: Maximal follow rate showing the contractile frequencies of atria to electrical stimulation 10 min after incubation with right atria of guinea pig.; assay type: functional
# Method in brief: (§1)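 Isolated right atria driven by electrical stimulation (Dawes' method). Maximal follow rate, the highest contractile frequency the atria follow, measured as an index of refractory period 10 min after incubation with compound.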
# [4] = system: Mus musculus; experiment: Compound was evaluated for ventricular extrasystole activity, 3 min before aconitine infusion, at a dose of 10 mg/kg, intravenously administered in mice; S=significant antiarrhythmic effect; assay type: functional, organism-based; parameters: dose 10 mg/kg; conditions: Heart
# Method in brief: (§2)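 Aconitine arrhythmia model in pentobarbital-anesthetized male mice (20-35 g). Test compound was given iv 3 min or po 30 min before continuous tail-vein infusion of aconitine (0.685 µg/min). Lead II ECG recorded; onset times of ventricular extrasystole (VES) and ventricular tachycardia (VT) were measured.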
# [5] = system: Mus musculus; experiment: Compound was evaluated for ventricular tachycardia activity in intravenously administered mice, 3 min before aconitine infusion, at a dose of 3 mg/kg; S=significant antiarrhythmic effect; assay type: functional, organism-based; parameters: dose 3 mg/kg; conditions: Heart
# Method in brief: as §2
# [6] = organism: Cavia porcellus; experiment: Effect on maximal follow rate showing the contractile frequencies of atria to electrical stimulation 10 min after incubating compound with right atria of guinea pig; assay type: functional
# Method in brief: as §1
# [7] = system: Mus musculus; experiment: Compound was evaluated for ventricular extrasystole, 30 min before aconitine infusion, at a dose of 10 mg/kg, perorally administered in mice; S=significant antiarrhythmic effect; assay type: functional, organism-based; parameters: dose 10 mg/kg; conditions: Heart
# Method in brief: as §2
# [8] = system: Mus musculus; experiment: Compound was evaluated for ventricular tachycardia activity in perorally administered mice, 30 min before aconitine infusion, at a dose of 10 mg/kg; S=significant antiarrhythmic effect; assay type: functional, organism-based; parameters: dose 10 mg/kg; conditions: Heart
# Method in brief: as §2
# [9] = Lethal dose in mice (LD50) (following i.v. dosing); conditions: mouse, in vivo, iv
# [10] = system: Mus musculus; experiment: Compound was evaluated for ventricular extrasystole activity, 3 min before aconitine infusion, at a dose of 3 mg/kg, intravenously administered in mice; S=significant antiarrhythmic effect; assay type: functional, organism-based; parameters: dose 3 mg/kg; conditions: Heart
# Method in brief: as §2
# [11] = organism: Canis familiaris; experiment: Duration of ischemic arrhythmias in dogs determined in minutes.
# [12] = system: Canis familiaris; experiment: Effect on ischemic arrhythmias was studied in dogs. 3 mg/kg was injected intravenously and percent sinus beats before compound administration, was reported.; assay type: functional, Canis lupus familiaris; conditions: route intravenous
# Method in brief: (§3)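 Conscious dogs with ischemic ventricular arrhythmias persisting for 24 h after a glass bead was inserted into a coronary artery. Compound was given iv or orally. Lead II ECG recorded continuously by telemetry. Percent sinus beats taken before and after dosing, plus duration of effect (min).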
# [13] = system: Canis familiaris; experiment: Effect on ischemic arrhythmias was studied in dogs. 3 mg/kg was injected intravenously and percent sinus beats after compound administration, was reported.; assay type: functional, Canis lupus familiaris; conditions: route intravenous
# Method in brief: as §3
# [14] = system: Mus musculus; experiment: Compound was evaluated for ventricular extrasystole, 30 min before aconitine infusion, at a dose of 30 mg/kg, perorally administered in mice; S=significant antiarrhythmic effect; assay type: functional, organism-based; parameters: dose 30 mg/kg; conditions: Heart
# Method in brief: as §2
# [15] = system: Mus musculus; experiment: Compound was evaluated for ventricular tachycardia activity in perorally administered mice, 30 min before aconitine infusion, at a dose of 30 mg/kg; S=significant antiarrhythmic effect; assay type: functional, organism-based; parameters: dose 30 mg/kg; conditions: Heart
# Method in brief: as §2
# [16] = system: Mus musculus; experiment: Compound was evaluated for ventricular tachycardia activity in intravenously administered mice, 3 min before aconitine infusion, at a dose of 10 mg/kg; S=significant antiarrhythmic effect; assay type: functional, organism-based; parameters: dose 10 mg/kg; conditions: Heart
# Method in brief: as §2
# [17] = system: Canis familiaris; experiment: Effect on ischemic arrhythmias was studied in dogs, by glass bead method. 60 mg/kg was administered perorally and percent sinus beats after compound administration, was reported.; assay type: functional, Canis lupus familiaris; conditions: route oral
# Method in brief: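 Conscious dogs; ventricular arrhythmias induced by inserting a glass bead into a coronary artery, with marked arrhythmias persisting for 24 h. Compound given orally. Lead II ECG recorded continuously by telemetry. Percent sinus beats measured before and after dosing, and duration of effect in min recorded.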
# [18] = system: Canis familiaris; experiment: Effect on ischemic arrhythmias was studied in dogs, by glass bead method. 60 mg/kg was administered perorally and percent sinus beats before compound administration, was reported.; assay type: functional, Canis lupus familiaris; conditions: route oral
# Method in brief: as §3
SMILES,pA2 [1],pA2 [2],Decrease [3] [%],other results
C=C(c1ccccc1OCC(O)CNC(C)(C)C)n1ccnc1C (stereo not drawn),6.97,6.97,27.1,
C=C(c1ccccc1OCC(O)CN1CCCC1)n1ccnc1 (stereo not drawn),6.15,6.13,16.7,
C=C(c1cccc(OC)c1OCC(O)CNC(C)C)n1cnc2ccccc21 (stereo not drawn),6.41,6.26,22.3,
C=C(c1c(Cl)ccc(Cl)c1OC[C@@H](O)CNC(C)C)n1ccnc1.Cl,5.05,5.08,,Activity [4]: Anti-arrhythmic; Activity [5]: Anti-arrhythmic; Decrease [6]: 40.3%; Activity [7]: Anti-arrhythmic; Activity [8]: Anti-arrhythmic
C=C(c1cccc(OC)c1OCC(O)CNC(C)(C)C)n1cnc2ccccc21 (stereo not drawn),7.03,7.03,39.2,LD50 [9]: 19.8 mg/kg; Activity [10]: Anti-arrhythmic; Activity [5]: Anti-arrhythmic
CC(C)=C(c1cc(Cl)ccc1OCC(O)CNC(C)C)n1ccnc1 (stereo not drawn),5.19,4.9,21.6,
C=C(c1cc(Cl)cc(Cl)c1OCC(O)CNC(C)C)n1ccnc1 (stereo not drawn),6.64,6.5,27.5,
C=C(c1cc(Cl)cc(C)c1OCC(O)CNC(C)(C)C)n1ccnc1 (stereo not drawn),5.04,5.49,27.3,
C=C(c1c(Cl)ccc(Cl)c1OCC(O)CNC(C)(C)C)n1ccnc1 (stereo not drawn),5.41,5.27,26.3,
C=C(c1ccccc1OCC(O)CNC(C)C)n1ccc(=O)cc1 (stereo not drawn),6.19,6.2,13,
C=C(c1ccccc1OCC(O)CNC(C)C)n1cncn1 (stereo not drawn),6.33,6.12,,Duration [11]: 15 min; Activity [10]: Anti-arrhythmic; Sinus beats [12]: 9.8%; Activity [5]: Anti-arrhythmic; Sinus beats [13]: 28.3%; Activity [14]: Anti-arrhythmic
C=C(c1cccc(C)c1OCC(O)CNC(C)(C)C)n1ccnc1 (stereo not drawn),5.62,5.81,46.6,LD50 [9]: 23.1 mg/kg; Activity [10]: Anti-arrhythmic; Activity [5]: Anti-arrhythmic; Activity [15]: Anti-arrhythmic; Activity [14]: Anti-arrhythmic
C=C(c1ccccc1OCC(O)CNC(C)(C)C)n1ccnc1 (stereo not drawn),8.01,7.69,14.1,
C=C(c1cccc(OC)c1OCC(O)CNC(C)C)n1ccnc1 (stereo not drawn),6.99,6.64,29,
C=C(c1ccccc1OCC(O)CN(C)C)n1ccnc1 (stereo not drawn),6.12,5.41,30.7,LD50 [9]: 45.4 mg/kg; Activity [16]: Anti-arrhythmic; Activity [4]: Anti-arrhythmic
CC(C)NCC(O)COc1ccccc1Cn1cccn1 (stereo not drawn),7.54,7.42,28.7,
C=C(c1ccccc1OCC(O)CNC(C)C)n1cccn1 (stereo not drawn),7.75,7.44,21.6,
C=C(c1cc(C)cc(C)c1OCC(O)CNC(C)(C)C)n1ccnc1 (stereo not drawn),6.58,5.55,31.8,LD50 [9]: 15.9 mg/kg; Activity [10]: Anti-arrhythmic; Activity [5]: Anti-arrhythmic
CC(C)NCC(O)COc1ccccc1C(C)n1ccnc1 (stereo not drawn),6.83,6.9,15.6,
C=C(c1ccc(Cl)cc1OCC(O)CNC(C)C)n1ccnc1 (stereo not drawn),5.95,5.86,26.3,
C=C(c1cc(Cl)c(Cl)cc1OCC(O)CNC(C)C)n1ccnc1 (stereo not drawn),6.23,6.64,23.8,
C=C(c1c(Cl)ccc(Cl)c1OC[C@H](O)CNC(C)C)n1ccnc1.Cl,5.19,4.46,,Activity [10]: Anti-arrhythmic; Activity [5]: Anti-arrhythmic; Decrease [6]: 39.5%; Activity [8]: Anti-arrhythmic
C=C(c1ccccc1OCC(O)CNC(C)C)n1cnc2ccccc21 (stereo not drawn),6.46,6.67,16.8,

SMILES,pA2 [1],pA2 [2],Decrease [3] [%],other results
C=C(c1c(C)c(C)cc(Cl)c1OCC(O)CNC(C)(C)C)n1ccnc1 (stereo not drawn),6.21,6.18,31.9,LD50 [9]: 18.8 mg/kg; Activity [10]: Anti-arrhythmic; Activity [5]: Anti-arrhythmic
CC(C)NCC(O)COc1cccc2ccccc12 (stereo not drawn) [PROPRANOLOL],,,,Sinus beats [17]: 51.6%; Sinus beats [18]: 12%; Activity [16]: Anti-arrhythmic; Activity [4]: Anti-arrhythmic; Decrease [6]: 33.5%; Activity [14]: Anti-arrhythmic
C/C=C(\c1ccccc1OCC(O)CNC(C)C)n1ccnc1 (stereo not drawn),6.76,6.52,18.6,
C=C(c1ccccc1OCC(O)CNC(C)C)n1ccnc1C (stereo not drawn),6.24,6.24,15,
C=C(c1ccccc1OCC(O)CNC(C)C)n1ccnc1 (stereo not drawn),6.89,6.89,27.1,
C=C(c1c(C)ccc(C)c1OCC(O)CNC(C)C)n1ccnc1 (stereo not drawn),6.43,6.23,35.7,LD50 [9]: 30.7 mg/kg; Activity [10]: Anti-arrhythmic; Activity [5]: Anti-arrhythmic
C=C(c1ccccc1OCC(O)CNC(C)(C)C)n1cccn1 (stereo not drawn),8.01,8.1,,Activity [16]: Anti-arrhythmic
C=C(c1cc(C)cc(C)c1OCC(O)CNC(C)C)n1ccnc1 (stereo not drawn),6.31,5.55,25.9,
C=C(c1cc(Cl)cc(Cl)c1OCC(O)CNC(C)(C)C)n1ccnc1 (stereo not drawn),6.51,6.3,27.1,
C=C(c1ccccc1OCC(O)CNC(C)C)n1cnc(C)c1 (stereo not drawn),7.16,7.19,,Activity [5]: Anti-arrhythmic
C=C(c1ccccc1OCC(O)CNC(C)(C)C)n1cnc2ccccc21 (stereo not drawn),7.08,7.29,,Activity [10]: Anti-arrhythmic; Activity [5]: Anti-arrhythmic
C=C(c1cccc(Cl)c1OCC(O)CNC(C)C)n1ccnc1 (stereo not drawn),5.63,5.66,28.2,
C=C(c1c(Cl)cc(Cl)cc1OCC(O)CNC(C)C)n1ccnc1 (stereo not drawn),6.27,6.44,19.6,
C=C(c1cc(Cl)cc(C)c1OCC(O)CNC(C)C)n1ccnc1 (stereo not drawn),5.93,5.22,37.9,LD50 [9]: 48.8 mg/kg; Activity [10]: Anti-arrhythmic; Activity [5]: Anti-arrhythmic
CC(C)NCC(O)COc1ccccc1Cn1ccnc1 (stereo not drawn),6.66,6.69,14.2,
C=C(c1ccccc1OCC(O)CNC(C)C)n1c(C)cnc1CC (stereo not drawn),6.17,5.8,9.1,
C=C(c1cc(Cl)ccc1OCC(O)CNC(C)C)n1ccnc1 (stereo not drawn),6.41,6.3,27.1,
C=C(c1c(C)ccc(C)c1OCC(O)CNC(C)(C)C)n1ccnc1 (stereo not drawn),6.47,6.36,17.1,
C=C(c1ccc(Cl)cc1OCC(O)CNC)n1ccnc1 (stereo not drawn),6.21,6.19,17.8,
C=C(c1cc(Cl)ccc1OCC(O)CNC(C)C)n1cccn1 (stereo not drawn),6.74,6.76,14.3,
C=C(c1ccccc1OCC(O)CNC(C)C)n1cnc(C(=O)OCC)c1C (stereo not drawn),6.37,6.15,,
C/C=C(\c1ccccc1OCC(O)CNC(C)(C)C)n1ccnc1 (stereo not drawn),7.3,7.19,14.5,

# Reference: ChEMBL document CHEMBL1122721, “Synthesis and antiarrhythmic activity of new 1-[1-[2-[3-(alkylamino)-2-hydroxypropoxy]phenyl]vinyl]-1 H-imidazoles and related compounds” (J Med Chem, 1984)
